In ChEMBL document CHEMBL2434855, “Aggrecanase-2 inhibitors based on the acylthiosemicarbazide zinc-binding group” (Eur J Med Chem, 2013):

Legend:
[1] = molecular target: Macrophage metalloelastase (Homo sapiens, UniProt P39900); test: Inhibition of human MMP-12 after 60 mins
[2] = molecular target: T1, A disintegrin and metalloproteinase with thrombospondin motifs 4 (Homo sapiens, UniProt O75173); test: Inhibition of human recombinant ADAMTS-4 using QTVTWPDMELPLPRNITEGEARGSVIL-TVKPIFEVSPSPL(biotinyl)K as substrate incubated for 10 mins prior to substrate addition measured after 3 hrs by spectrophotometry
T1 sequence (O75173 whole entry): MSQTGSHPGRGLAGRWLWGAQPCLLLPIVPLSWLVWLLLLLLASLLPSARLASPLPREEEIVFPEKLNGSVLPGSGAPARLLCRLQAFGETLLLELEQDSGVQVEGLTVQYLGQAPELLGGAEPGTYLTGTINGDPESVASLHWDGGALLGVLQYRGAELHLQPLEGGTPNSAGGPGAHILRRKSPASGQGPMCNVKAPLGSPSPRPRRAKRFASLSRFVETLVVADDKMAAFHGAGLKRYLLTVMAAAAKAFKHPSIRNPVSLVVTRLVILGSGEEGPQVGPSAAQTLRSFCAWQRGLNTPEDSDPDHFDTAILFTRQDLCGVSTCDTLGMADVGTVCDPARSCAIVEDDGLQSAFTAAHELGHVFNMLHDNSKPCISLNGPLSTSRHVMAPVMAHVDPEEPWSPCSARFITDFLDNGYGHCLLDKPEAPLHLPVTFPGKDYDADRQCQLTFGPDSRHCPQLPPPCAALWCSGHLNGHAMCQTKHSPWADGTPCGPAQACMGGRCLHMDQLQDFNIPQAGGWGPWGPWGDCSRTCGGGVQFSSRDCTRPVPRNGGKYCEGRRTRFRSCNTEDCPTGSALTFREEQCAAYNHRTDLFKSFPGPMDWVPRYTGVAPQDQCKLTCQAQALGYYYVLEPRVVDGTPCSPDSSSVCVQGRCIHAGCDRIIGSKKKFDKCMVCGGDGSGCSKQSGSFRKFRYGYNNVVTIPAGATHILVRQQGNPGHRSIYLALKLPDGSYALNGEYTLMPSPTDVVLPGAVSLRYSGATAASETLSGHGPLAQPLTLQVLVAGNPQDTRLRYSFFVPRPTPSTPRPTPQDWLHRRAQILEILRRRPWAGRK
Outline: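 It was then added to streptavidin wells coated with the biotinylated 41-mer aggrecan peptide and reacted for 3 h at 37 °C. Cleavage product was detected by BC-3 anti-ARGxx ELISA with HRP and TMB, read at 450 nm.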

[3] = molecular target: T2, A disintegrin and metalloproteinase with thrombospondin motifs 5 (Homo sapiens, UniProt Q9UNA0); test: Inhibition of human recombinant ADAMTS-5 using QTVTWPDMELPLPRNITEGEARGSVIL-TVKPIFEVSPSPL(biotinyl)K as substrate incubated 10 mins prior to substrate addition measured after 3 hrs by spectrophotometry
T2 sequence (Q9UNA0 whole entry): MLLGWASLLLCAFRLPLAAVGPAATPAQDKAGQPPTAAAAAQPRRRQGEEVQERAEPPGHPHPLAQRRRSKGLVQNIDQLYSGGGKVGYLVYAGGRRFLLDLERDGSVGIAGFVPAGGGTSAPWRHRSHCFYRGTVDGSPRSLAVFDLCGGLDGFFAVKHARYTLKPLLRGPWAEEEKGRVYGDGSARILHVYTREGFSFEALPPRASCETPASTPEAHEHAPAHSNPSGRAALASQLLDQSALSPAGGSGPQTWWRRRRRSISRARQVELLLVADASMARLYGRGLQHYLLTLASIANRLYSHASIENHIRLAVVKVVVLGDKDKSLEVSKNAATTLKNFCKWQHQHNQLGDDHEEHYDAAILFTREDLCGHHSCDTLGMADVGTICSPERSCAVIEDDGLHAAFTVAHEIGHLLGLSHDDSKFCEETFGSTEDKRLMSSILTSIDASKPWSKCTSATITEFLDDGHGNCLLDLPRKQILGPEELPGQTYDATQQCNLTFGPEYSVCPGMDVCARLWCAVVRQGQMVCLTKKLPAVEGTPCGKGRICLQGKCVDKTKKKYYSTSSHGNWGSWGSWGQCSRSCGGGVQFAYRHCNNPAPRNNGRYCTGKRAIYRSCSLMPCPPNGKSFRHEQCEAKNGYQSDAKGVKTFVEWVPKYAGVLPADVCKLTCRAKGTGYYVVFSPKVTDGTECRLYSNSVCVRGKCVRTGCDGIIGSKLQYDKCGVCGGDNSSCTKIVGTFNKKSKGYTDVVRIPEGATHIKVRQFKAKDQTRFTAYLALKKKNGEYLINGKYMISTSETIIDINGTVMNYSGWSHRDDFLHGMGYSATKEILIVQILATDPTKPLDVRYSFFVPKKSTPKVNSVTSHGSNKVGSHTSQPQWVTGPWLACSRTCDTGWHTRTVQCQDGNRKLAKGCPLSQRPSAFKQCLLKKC

[4] = molecular target: Matrix metalloproteinase-9 (Homo sapiens, UniProt P14780); test: Inhibition of human MMP-9 using NFF-2 as substrate at 10 uM after 90 mins
[5] = molecular target: Neutrophil collagenase (Homo sapiens, UniProt P22894); test: Inhibition of human MMP-8 using Mca-Pro-Cha-Gly-Nva-His-Ala-Dpa-NH2 as substrate after 120 mins
Neutrophil collagenase, sequence (P22894 whole entry): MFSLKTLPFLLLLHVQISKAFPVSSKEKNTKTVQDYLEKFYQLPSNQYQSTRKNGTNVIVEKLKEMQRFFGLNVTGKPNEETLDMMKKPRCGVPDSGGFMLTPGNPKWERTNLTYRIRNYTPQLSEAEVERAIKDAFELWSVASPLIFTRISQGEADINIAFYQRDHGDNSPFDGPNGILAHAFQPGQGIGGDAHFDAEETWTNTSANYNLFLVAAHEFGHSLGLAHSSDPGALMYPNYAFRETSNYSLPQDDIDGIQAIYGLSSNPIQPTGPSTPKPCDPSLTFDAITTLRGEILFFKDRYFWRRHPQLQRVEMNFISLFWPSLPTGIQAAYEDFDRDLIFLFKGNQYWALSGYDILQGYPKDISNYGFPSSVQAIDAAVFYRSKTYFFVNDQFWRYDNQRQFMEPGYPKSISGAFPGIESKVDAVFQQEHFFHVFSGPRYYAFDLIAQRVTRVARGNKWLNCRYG

Matrix metalloproteinase-9, sequence (P14780 whole entry): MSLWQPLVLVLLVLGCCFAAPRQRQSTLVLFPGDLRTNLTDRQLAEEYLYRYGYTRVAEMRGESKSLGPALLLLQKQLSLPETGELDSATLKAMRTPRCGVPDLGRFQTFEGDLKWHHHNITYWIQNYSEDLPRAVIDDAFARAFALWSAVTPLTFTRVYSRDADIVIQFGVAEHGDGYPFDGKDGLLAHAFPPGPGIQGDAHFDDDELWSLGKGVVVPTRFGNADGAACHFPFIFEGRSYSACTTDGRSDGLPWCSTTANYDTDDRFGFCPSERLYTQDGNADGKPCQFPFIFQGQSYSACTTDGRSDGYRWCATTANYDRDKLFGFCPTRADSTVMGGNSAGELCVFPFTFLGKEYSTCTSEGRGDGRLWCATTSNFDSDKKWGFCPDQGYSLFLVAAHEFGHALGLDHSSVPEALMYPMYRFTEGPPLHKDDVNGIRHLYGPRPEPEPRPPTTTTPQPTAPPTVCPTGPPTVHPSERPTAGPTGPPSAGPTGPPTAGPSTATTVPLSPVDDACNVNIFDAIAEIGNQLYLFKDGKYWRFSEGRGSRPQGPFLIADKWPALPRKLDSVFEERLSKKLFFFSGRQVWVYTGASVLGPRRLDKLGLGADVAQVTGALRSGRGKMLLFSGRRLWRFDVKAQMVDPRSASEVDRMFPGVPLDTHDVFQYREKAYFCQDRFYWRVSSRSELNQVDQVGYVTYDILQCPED
Macrophage metalloelastase, sequence (P39900 whole entry): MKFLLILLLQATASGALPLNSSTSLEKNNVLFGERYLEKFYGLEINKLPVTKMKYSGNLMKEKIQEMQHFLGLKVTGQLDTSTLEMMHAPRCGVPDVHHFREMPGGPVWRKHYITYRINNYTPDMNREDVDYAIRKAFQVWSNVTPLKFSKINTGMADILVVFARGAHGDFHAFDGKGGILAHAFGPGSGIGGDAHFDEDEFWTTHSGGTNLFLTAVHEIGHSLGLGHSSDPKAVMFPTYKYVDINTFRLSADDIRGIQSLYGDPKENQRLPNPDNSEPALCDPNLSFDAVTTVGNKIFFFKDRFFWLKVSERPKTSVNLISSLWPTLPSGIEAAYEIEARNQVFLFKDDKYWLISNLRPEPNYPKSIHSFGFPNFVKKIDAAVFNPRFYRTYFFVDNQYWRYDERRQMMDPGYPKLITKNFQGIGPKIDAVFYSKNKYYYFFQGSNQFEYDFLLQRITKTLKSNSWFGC

Structure (SMILES): O=C(COc1ccc(Cl)cc1)NNC(=S)NCCCCC1CCCCC1
- IC50 [1]: > 100000 nM
- IC50 [2]: 630 nM
- IC50 [3]: 170 nM
- inhibition [4]: < 10%
- IC50 [5]: 47000 nM
